The target of data set [1] is T1, Neuropeptide Y receptor type 4 (Homo sapiens, UniProt P50391). Nature of the data set: Agonist activity at GFP-tagged neuropeptide Y4R (unknown origin) expressed in HEK293T cells assessed as beta-arrestin2 recruitment measured after 60 mins by H33342 staining-based imaging method. It is filed as cell-based. Background: Arrestin recruitment assays detect the binding of arrestin to an activated receptor.

Data set [2] deals with T1, Neuropeptide Y receptor type 4. Briefly: Displacement of [Lys2(sCy5),Arg4]-BVD-15 from C-terminal GFP-tagged neuropeptide Y4R (unknown origin) expressed in human 293TR cells measured after 30 mins by fluorescence analysis. The data set is classed as cell-based.
Data set [3] shares this target. Briefly: Agonist activity at GFP-tagged neuropeptide Y4R (unknown origin) expressed in HEK293T cells assessed as beta-arrestin2 recruitment measured after 60 mins by H33342 staining-based imaging method relative to PP. It is filed as cell-based. A digest of the protocol:
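Y4R–β-arrestin2 BiFC cell lines were seeded on poly-D-lysine plates and tested 24 h later. Ligands (10^-10–10^-6 M, duplicate wells) were applied in HBSS/0.1% BSA for 60 min at 37°C. Cells were fixed with 3% paraformaldehyde (10 min, 21°C) and nuclei stained with H33342. Confocal images were taken at 405/488 nm, and internal YFP granules ≥3 µm were counted against vehicle or 100 nM PP thresholds.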

For data set [4] the target is unchanged. Briefly: Agonist activity at GFP-tagged neuropeptide Y4R (unknown origin) expressed in HEK293T cells assessed as beta-arrestin2 recruitment at 1 uM measured after 60 mins by H33342 staining-based imaging method relative to PP. The data set is classed as cell-based. Summed up: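 Y4R–β-arrestin2 BiFC cells were stimulated in HBSS/0.1% BSA for 60 min at 37°C, then fixed with 3% paraformaldehyde and stained with H33342. Complemented YFP was imaged by confocal platereader and quantified by granularity analysis with vehicle or 100 nM PP controls. Where agonist activity was not significant, the response at 1 µM peptide was reported.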

The species entered for data set [5] is Homo sapiens. Nature of the data set: Selectivity ratio of IC50 for GFP-tagged neuropeptide Y1R (unknown origin) expressed in HEK293T cells to IC50 for C-terminal GFP-tagged neuropeptide Y4R (unknown origin) expressed in human 293TR cells. It is filed as cell-based. Summed up: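 Whole-cell competition binding used tetracycline-induced 293TR cells expressing Y1-GFP or Y4-GFP. Cells were exposed to competitor for 2 min, then to sCy5-labelled tracer (10 nM for Y1R, 100 nM for Y4R) for 30 min at 37°C.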

The nature of data set [6]: Cellular uptake in human 293T-rex cells expressing C-terminal GFP-tagged neuropeptide Y4R measured after 30 mins by fluorescence analysis. It is filed as ADME, cell-based. The settings on record: hek-293t, 0.5 h. A digest of the protocol:
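293TR Y4-GFP cells, induced with 1 µg/ml tetracycline for 18–21 h, were incubated with sCy5-labelled peptide for 30 min at 37°C in HBSS/0.1% BSA with H33342. Controls were uninduced cells and 1 µM PP competition. Surface and intracellular sCy5 fluorescence was imaged by confocal platereader.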

Some results are limits rather than exact numbers.

T1 sequence (P50391 whole entry): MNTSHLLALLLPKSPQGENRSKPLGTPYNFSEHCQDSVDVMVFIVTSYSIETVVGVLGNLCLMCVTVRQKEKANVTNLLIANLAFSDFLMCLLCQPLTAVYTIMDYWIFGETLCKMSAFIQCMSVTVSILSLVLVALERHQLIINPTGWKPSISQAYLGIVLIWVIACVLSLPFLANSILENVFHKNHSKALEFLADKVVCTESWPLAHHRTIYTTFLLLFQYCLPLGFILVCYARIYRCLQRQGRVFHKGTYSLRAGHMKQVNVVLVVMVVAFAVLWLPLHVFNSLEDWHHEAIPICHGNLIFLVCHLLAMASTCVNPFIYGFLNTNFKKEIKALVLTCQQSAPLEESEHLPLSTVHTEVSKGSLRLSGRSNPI

`CCN(CC)c1ccc2c(-c3ccccc3C(=O)N3CCN(C(=O)CCC(=O)N[C@@H](C/C=C\C[C@H](N)C(=O)N[C@@H](Cc4ccc(O)cc4)C(=O)N[C@@H](CCCNC(=N)N)C(=O)N[C@@H](CC(C)C)C(=O)N[C@@H](CCCNC(=N)N)C(=O)N[C@@H](Cc4ccc(O)cc4)C(N)=O)C(=O)N[C@@H](Cc4ccc(O)cc4)C(=O)N[C@@H](CCCNC(=N)N)C(=O)N[C@@H](CC(C)C)C(=O)N[C@@H](CCCNC(=N)N)C(=O)N[C@@H](Cc4ccc(O)cc4)C(N)=O)CC3)c3ccc(=[N+](CC)CC)cc-3oc2c1`: the EC50 in data set [1] (read-out: pEC50 (converted)) was 5.5 nM. In addition, the IC50 in data set [2] (read-out: pIC50 (converted)) was 69.2 nM. In addition, the Rmax in data set [3] was found to be 29.2%.

`COC(=O)[C@H](Cc1ccc(O)cc1)NC(=O)[C@H](CCCNC(=N)N)NC(=O)[C@H](CC(C)C)NC(=O)[C@H](CCCNC(=N)N)NC(=O)[C@H](Cc1ccc(O)cc1)NC(=O)[C@@H](N)CCCC[C@H](N)C(=O)N[C@@H](Cc1ccc(O)cc1)C(=O)N[C@@H](CCCNC(=N)N)C(=O)N[C@@H](CC(C)C)C(=O)N[C@@H](CCCNC(=N)N)C(=O)N[C@@H](Cc1ccc(O)cc1)C(=O)OC`: the Rmax in data set [4] is 11.3%. Besides, the Ratio IC50 in data set [5] was determined as 0.38. The IC50 in data set [2] (read-out: pIC50 (converted)) is 617 nM.

As to `CC(C)C[C@H](NC(=O)[C@H](CCCNC(=N)N)NC(=O)[C@H](Cc1ccc(O)cc1)NC(=O)[C@H](N)C/C=C\C[C@@H](N)C(=O)N[C@@H](Cc1ccc(O)cc1)C(=O)N[C@@H](CCCNC(=N)N)C(=O)N[C@@H](CC(C)C)C(=O)N[C@@H](CCCNC(=N)N)C(=O)N[C@@H](Cc1ccc(O)cc1)C(N)=O)C(=O)N[C@@H](CCCNC(=N)N)C(=O)N[C@@H](Cc1ccc(O)cc1)C(N)=O`, the EC50 in data set [1] (read-out: pEC50 (converted)) is 38 nM. In addition, the IC50 in data set [2] (read-out: pIC50 (converted)) was 24 nM. In addition, the Rmax in data set [3] turned out to be 61%.

For `COC(=O)[C@H](Cc1ccc(O)cc1)NC(=O)[C@H](CCCNC(=N)N)NC(=O)[C@H](CC(C)C)NC(=O)[C@H](CCCNC(=N)N)NC(=O)[C@H](Cc1ccc(O)cc1)NC(=O)[C@@H](N)CCCC[C@H](N)C(=O)N[C@@H](Cc1ccc(O)cc1)C(=O)N[C@@H](CCCNC(=N)N)C(=O)N[C@@H](CC(C)C)C(=O)N[C@@H](CCCNC(=N)N)C(=O)N[C@@H](Cc1ccc(O)cc1)C(N)=O`, the EC50 in data set [1] (read-out: pEC50 (converted)) is over 316 nM. The IC50 in data set [2] (read-out: pIC50 (converted)) was 93.3 nM. Moreover, the Rmax in data set [3] came to 49.1%.

For the compound `CCN(CC)c1ccc2c(-c3ccccc3C(=O)N3CCN(C(=O)CCC(=O)N[C@@H](CCCC[C@H](N)C(=O)N[C@@H](Cc4ccc(O)cc4)C(=O)N[C@@H](CCCNC(=N)N)C(=O)N[C@@H](CC(C)C)C(=O)N[C@@H](CCCNC(=N)N)C(=O)N[C@@H](Cc4ccc(O)cc4)C(N)=O)C(=O)N[C@@H](Cc4ccc(O)cc4)C(=O)N[C@@H](CCCNC(=N)N)C(=O)N[C@@H](CC(C)C)C(=O)N[C@@H](CCCNC(=N)N)C(=O)N[C@@H](Cc4ccc(O)cc4)C(N)=O)CC3)c3ccc(=[N+](CC)CC)cc-3oc2c1`, the Rmax in data set [4] turned out to be 15.9%. Further, in data set [2] (read-out: pIC50 (converted)), the IC50 is 70.8 nM.

In the case of `CC(C)C[C@H](NC(=O)[C@H](CCCNC(=N)N)NC(=O)[C@H](Cc1ccc(O)cc1)NC(=O)[C@@H](N)C/C=C\C[C@H](N)C(=O)N[C@@H](Cc1ccc(O)cc1)C(=O)N[C@@H](CCCNC(=N)N)C(=O)N[C@@H](CC(C)C)C(=O)N[C@@H](CCCNC(=N)N)C(=O)N[C@@H](Cc1ccc(O)cc1)C(N)=O)C(=O)N[C@@H](CCCNC(=N)N)C(=O)N[C@@H](Cc1ccc(O)cc1)C(N)=O`, the Ratio IC50 in data set [5] came to 3.7. For the same compound, the EC50 in data set [1] (read-out: pEC50 (converted)) is 30.2 nM. In addition, the IC50 in data set [2] (read-out: pIC50 (converted)) was 132 nM. The Rmax in data set [3] stood at 44.5%.

In the case of `CC(C)C[C@H](NC(=O)[C@H](CCCNC(=N)N)NC(=O)[C@H](Cc1ccc(O)cc1)NC(=O)[C@H](N)CCCC[C@@H](N)C(=O)N[C@@H](Cc1ccc(O)cc1)C(=O)N[C@@H](CCCNC(=N)N)C(=O)N[C@@H](CC(C)C)C(=O)N[C@@H](CCCNC(=N)N)C(=O)N[C@@H](Cc1ccc(O)cc1)C(N)=O)C(=O)N[C@@H](CCCNC(=N)N)C(=O)N[C@@H](Cc1ccc(O)cc1)C(N)=O`, the Ratio IC50 in data set [5] worked out at 30. In data set [1] (read-out: EC50), the EC50 came to 4.6 nM. In addition, the IC50 in data set [2] (read-out: IC50) worked out at 12.7 nM. For the same compound, the Rmax in data set [3] was found to be 61.5%.

For `CC(C)C[C@H](NC(=O)[C@H](CCCNC(=N)N)NC(=O)[C@H](Cc1ccc(O)cc1)NC(=O)[C@@H](N)CCCC[C@H](N)C(=O)N[C@@H](Cc1ccc(O)cc1)C(=O)N[C@@H](CCCNC(=N)N)C(=O)N[C@@H](CC(C)C)C(=O)N[C@@H](CCCNC(=N)N)C(=O)N[C@@H](Cc1ccc(O)cc1)C(N)=O)C(=O)N[C@@H](CCCNC(=N)N)C(=O)N[C@@H](Cc1ccc(O)cc1)C(N)=O`, the EC50 in data set [1] (read-out: pEC50 (converted)) is 83.2 nM. Further, the IC50 in data set [2] (read-out: pIC50 (converted)) was 69.2 nM. The Rmax in data set [3] was 57.1%.

As for `CCN(CC)c1ccc2c(-c3ccccc3C(=O)N3CCN(C(=O)CCC(=O)N[C@H](C/C=C\C[C@@H](N)C(=O)N[C@@H](Cc4ccc(O)cc4)C(=O)N[C@@H](CCCNC(=N)N)C(=O)N[C@@H](CC(C)C)C(=O)N[C@@H](CCCNC(=N)N)C(=O)N[C@@H](Cc4ccc(O)cc4)C(N)=O)C(=O)N[C@@H](Cc4ccc(O)cc4)C(=O)N[C@@H](CCCNC(=N)N)C(=O)N[C@@H](CC(C)C)C(=O)N[C@@H](CCCNC(=N)N)C(=O)N[C@@H](Cc4ccc(O)cc4)C(N)=O)CC3)c3ccc(=[N+](CC)CC)cc-3oc2c1`, the EC50 in data set [1] (read-out: pEC50 (converted)) was 3.72 nM. Besides, in data set [2] (read-out: pIC50 (converted)), the IC50 is 70.8 nM. In data set [3], the Rmax is 39.3%.

`CCN1\C(=C/C=C/C=C/C2=[N+](CCCCCC(=O)N[C@H](CCCC[C@@H](N)C(=O)N[C@@H](Cc3ccc(O)cc3)C(=O)N[C@@H](CCCNC(=N)N)C(=O)N[C@@H](CC(C)C)C(=O)N[C@@H](CCCNC(=N)N)C(=O)N[C@@H](Cc3ccc(O)cc3)C(N)=O)C(=O)N[C@@H](Cc3ccc(O)cc3)C(=O)N[C@@H](CCCNC(=N)N)C(=O)N[C@@H](CC(C)C)C(=O)N[C@@H](CCCNC(=N)N)C(=O)N[C@@H](Cc3ccc(O)cc3)C(N)=O)c3ccc(S(=O)(=O)O)cc3C2(C)C)C(C)(C)c2cc(S(=O)(=O)[O-])ccc21`: the Drug uptake entry in data set [6] is “Dose-dependent effect”. Besides, in data set [1] (read-out: pEC50 (converted)), the EC50 was 33.1 nM. Besides, in data set [3], the Rmax was 65.6%.

Turning to `CCN1\C(=C/C=C/C=C/C2=[N+](CCCCCC(=O)N[C@@H](CCCC[C@H](N)C(=O)N[C@@H](Cc3ccc(O)cc3)C(=O)N[C@@H](CCCNC(=N)N)C(=O)N[C@@H](CC(C)C)C(=O)N[C@@H](CCCNC(=N)N)C(=O)N[C@@H](Cc3ccc(O)cc3)C(N)=O)C(=O)N[C@@H](Cc3ccc(O)cc3)C(=O)N[C@@H](CCCNC(=N)N)C(=O)N[C@@H](CC(C)C)C(=O)N[C@@H](CCCNC(=N)N)C(=O)N[C@@H](Cc3ccc(O)cc3)C(N)=O)c3ccc(S(=O)(=O)O)cc3C2(C)C)C(C)(C)c2cc(S(=O)(=O)[O-])ccc21`, the Drug uptake entry in data set [6] was “Dose-dependent effect”. The EC50 in data set [1] (read-out: pEC50 (converted)) is 95.5 nM. Also, the Rmax in data set [3] came out at 56.6%.

Source of the values: ChEMBL document CHEMBL4425111, “Optically Pure, Structural, and Fluorescent Analogues of a Dimeric Y4 Receptor Agonist Derived by an Olefin Metathesis Approach” (J Med Chem, 2016).
